Screen size: about 370,000 compounds; about 500 (0.14%) were called active.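 How the source made its calls: active means inhibition above the mean of compounds falling within the control limits plus 3 SD of them (cut at about 14% in these data); inactive means the rest.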 Only a selection was taken, and actives are over-represented in it overall.
Molecular target: Fibrinogen beta chain (Homo sapiens) (UniProt P02675)
Assay: small molecules displacing Tn7 from DD(E) complex – biochemical, fluorescence polarization, human fibrin, Tn7 probe, primary screen (AID 720508);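 further: 0% = plate median of compound wells and 100% = 10 µM Aha-Tn7 peptide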
Settings: FP displacement of FITC-Tn7 peptide from fibrin DD(E); at 8.3 µM; hits give high values; 0% = median of compound wells per plate
How it was run: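 Assay system: human fibrin DD(E). Input: DD(E) 2 µM final. Medium: Tris buffer with calcium and detergent, pH 7.8. Compound dosing: single point at 8.3 µM. Timing: 10 min plus 3 h, room temperature. Technique: fluorescence polarization of the labelled Tn7 tracer. Read-out: percent inhibition. Replicates: singlicate testing.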

Fibrinogen beta chain (Homo sapiens), sequence (P02675 whole entry, looked up): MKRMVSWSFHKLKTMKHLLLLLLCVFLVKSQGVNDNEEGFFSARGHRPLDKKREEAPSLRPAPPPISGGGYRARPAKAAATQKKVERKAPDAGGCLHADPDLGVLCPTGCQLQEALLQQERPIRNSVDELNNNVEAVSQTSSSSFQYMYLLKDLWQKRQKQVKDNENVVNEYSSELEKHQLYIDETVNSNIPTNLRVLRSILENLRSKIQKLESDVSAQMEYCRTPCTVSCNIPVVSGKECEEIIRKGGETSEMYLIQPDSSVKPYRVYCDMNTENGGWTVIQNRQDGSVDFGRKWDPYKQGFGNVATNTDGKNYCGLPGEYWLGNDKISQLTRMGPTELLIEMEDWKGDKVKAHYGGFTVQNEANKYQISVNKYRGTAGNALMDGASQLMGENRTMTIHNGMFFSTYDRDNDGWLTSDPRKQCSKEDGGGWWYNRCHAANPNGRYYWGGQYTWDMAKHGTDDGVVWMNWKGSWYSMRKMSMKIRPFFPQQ

inhibition, active:
Cc1cc2nc3c(=O)n(Cc4ccccc4)c(=O)[nH]c3nc2cc1N 25.7%
O=C(/C=C/c1ccccc1[N+](=O)[O-])NCC1CCCO1 (stereo not drawn) 14.7%
COc1cccc(N2CC(NS(=O)(=O)c3cccs3)CC2=O)c1 (stereo not drawn) 15.4%
C#CCNc1ccc(C(=O)OCC)cc1 26.2%
COc1ccc(S(=O)(=O)c2c[nH]c(=S)[nH]c2=O)cc1Cl 14.8%
CCOc1ccc(Nc2oc(Cc3ccccc3)nc2C#N)cc1 14.8%
O=C(COC(=O)/C=C/c1ccc(OC(F)F)cc1)NC1CCCCC1 13.9%
Cc1nnc2n1N=C(c1ccc3c(c1)NC(=O)CO3)CS2 15.4%

inhibition, inactive:
Cc1ccc(S(=O)(=O)c2c[nH]c3ccc(Cl)cc3c2=O)cc1 -0.42%
O=C(COC(=O)CNS(=O)(=O)c1ccccc1)NC12CC3CC(CC(C3)C1)C2 2.98%
O=C(CCNS(=O)(=O)c1cccs1)N1CCN(c2ccc(F)cc2)CC1 3.48%
Cc1cc(C)c2cc(CN(Cc3cccs3)Cc3nnnn3CC3CCCO3)c(=O)[nH]c2c1 (stereo not drawn) -1.42%
Cc1ccccc1-c1csc(C(O)c2cccc(Cl)c2)n1 (stereo not drawn) -0.35%
OCCn1c(-c2ccccc2)csc1=Nc1ccccc1 5.44%
CC(C)CNC(=O)COC(=O)/C=C/c1ccccc1[N+](=O)[O-] 2.51%
COc1cccc(NC(=O)CN(C)CC(=O)c2c(N)n(Cc3ccccc3)c(=O)n(C)c2=O)c1 -1.38%
CC(C)c1nnc(NC(=O)CCC(=O)N2CCN(c3cccc(Cl)c3)CC2)s1 3.33%
C=CCN1CCN(c2ccncc2S(=O)(=O)N2CCN(C)CC2)CC1 7.05%
CCOC(=O)C=Cc1ccc(C(=O)OCC)[nH]1 -0.66%
Cc1c(C(=O)O)nnn1-c1nonc1N 1.32%
NC1=NC(=O)C(Cc2cccc(Cl)c2)S1 (stereo not drawn) 2.82%
CC(Sc1ccc(S(=O)(=O)N2CCN(C)CC2)cn1)C(=O)NC1CCCC(C)C1C (stereo not drawn) 4.47%
CC(OC(=O)CN1C(=O)COc2ccccc21)C(=O)NCc1ccc(F)cc1 (stereo not drawn) -2.52%
COc1ccc(-c2csc(C(O)c3cccc(Cl)c3)n2)cn1 (stereo not drawn) -9.22%
COc1ccc(OCCCC(=O)Nc2cccc(S(=O)(=O)N3CCCCCC3)c2)cc1 6.07%
CC1(C)CC(=O)C(C2c3ccccc3S(=O)(=O)c3ccccc32)C(=O)C1 2.44%
CCOC(=O)c1ccc(NC(=O)c2c(NCc3ccccc3)[nH]c(=O)[nH]c2=O)cc1 1.03%
COc1ccc(/C=C2\CCCC3C2=NN(C(=O)c2scnc2C)C3c2ccc(OC)cc2)cc1 (stereo not drawn) 2.65%
Cc1ccc(-c2nc(-c3cccnc3)sc2CC(=O)Nc2ccc(C)c(Cl)c2)cc1 -4.07%
C=C(C)C#CC(Cc1ccccc1)N(CC1CC1)/C(N)=N/C(=O)OCc1ccccc1 (stereo not drawn) 1.85%
O=C(NNS(=O)(=O)c1ccc(F)cc1)c1ccc([N+](=O)[O-])cc1Cl 1.43%
CO[C@H]1[C@@H]2C=CO[C@@H](O[C@H]3O[C@@H](CO)[C@H](O)[C@@H](O)[C@@H]3O)[C@@H]2[C@@]2(CO)O[C@@H]12 -5.28%
CC1(C)C/C(=C(/C#N)C(N)=O)CCO1 -4%
CCC(=O)Nc1cccc(C2=NOC3(C2)C[C@@H](C(N)=O)N(C(=O)c2cc([N+](=O)[O-])cc([N+](=O)[O-])c2C)C3)c1 (stereo partly drawn) -4.25%
O=C(COC(=O)c1ccccc1NC(=O)c1ccco1)Nc1ccc2c(c1)OC(F)(F)O2 -0.79%
O=C(NCc1cccnc1)Nc1ccccc1F -2.21%
Cc1cc(Nc2cccc(F)c2)n2ncnc2n1 -2.61%
NNC(=O)CNC(c1ccccc1)c1cc(Cl)ccc1NC(=O)c1ccccc1 (stereo not drawn) 2.82%
Cc1ccc(S(=O)(=O)N2CCC(C(=O)NCCC3=CCCCC3)CC2)cc1C 0.25%
Cc1cc(C)cc(N(CCC#N)C(=O)CN2C(=O)NC3(CCCC3)C2=O)c1 -4.5%
O=C(CCN1C(=O)c2ccncc2C1=O)Nc1cc(F)ccc1F 6.34%
CN(C(=O)CSc1nc(C2CC2)nc2ccccc12)c1nc(-c2ccccc2)cs1 -7.43%
O=C(NCc1ccc(F)cc1F)[C@@H]1CCCN1C(=O)[C@@H]1CCCN1C(=O)c1cccc(Cl)c1 -9.38%
Cc1cccc(NC(=O)c2ccc(S(=O)(=O)N(C)CC3CCCO3)cc2)c1C (stereo not drawn) -10%
Cc1cc(NC(=O)C(C)SCC(=O)Nc2cccc(S(=O)(=O)N3CCCCCC3)c2)no1 (stereo not drawn) 6.6%
CCc1nc2c(OCCC3CCCCC3)cccn2c1N(C)C(=O)c1ccco1 -2.4%
O=C(COC(=O)c1ccc(O)cc1)Nc1nccs1 6.41%
CCCC1CCC2(CCCN2CCOC(=O)NCc2ccccc2)CC1 (stereo not drawn) 2.73%
CC(C)(C)OC(=O)N1CCC(C(=O)Nc2cccc(C(=O)NCCc3ccccc3)c2)CC1 -2.62%
O=C(NC1CCCCN(Cc2cccc(C(F)(F)F)c2)C1=O)c1ccccc1I (stereo not drawn) 2.66%
COCc1cc(=O)n2[nH]c(C)c(-c3ccccc3)c2n1 -2.38%
Cc1ccc(NS(=O)(=O)c2ccc3c(c2)NC(=O)CO3)cc1 2.86%
Cc1ccc(S(=O)(=O)CC(=O)Nc2sc(C)c(C)c2C(N)=O)cc1 -0.13%
COc1cc(OC)c(C(=S)N2CCCC2)cc1OC 2.99%
CC(C)CC(=O)c1c[nH]c(C(=O)NCc2ccccc2)c1 -1.06%
Cc1ccc(CN2CCN(Cc3ccc(OCCO)cc3)CC2CCO)o1 (stereo not drawn) 7.01%
O=[N+]([O-])/C=C/c1ccc2c(ccn2Cc2ccccc2)c1 0.19%
COc1cc(C(=O)NN(CCC#N)C2=NS(=O)(=O)c3ccccc32)cc(OC)c1OC -4.12%
COC(=O)[C@]12CCCCC=C1N(Cc1ccco1)C(=O)[C@H](CC(=O)NCC1CCCCC1)C2 6.36%
CN(CC(=O)Nc1ccc(F)c(F)c1F)C(=O)C1CC(=O)N(C2CCCC2)C1 (stereo not drawn) 0.71%
O=C(Cn1cnc2ccccc2c1=O)NNC(=O)c1ccccc1F -3.62%
COC(=O)CSc1snnc1-c1ccc(Cl)c(Cl)c1 -4.58%
COC(=O)CNC(=O)C(CCSC)NC(C)=O (stereo not drawn) 3.11%
CCN(CC)CCCC(C)n1c2nc(=O)[nH]c(=O)c-2nc2cc(Cl)ccc21 (stereo not drawn) -7.28%
O=S1(=O)c2c(cccc2N2CC[C@H](O)C2)O[C@@H]2CCN1C2 4.53%
CC(=O)CC(CC(=O)NC1CCCCC1)c1ccccc1 (stereo not drawn) 4.93%
COC(=O)c1sccc1NC(=O)CSc1ccccc1NS(=O)(=O)c1cc(Cl)ccc1Cl 0.88%
O=C(NCCCN1CCCCC1)C1CCCN(c2ncnc3c2nc2n3CCCCC2)C1 (stereo not drawn) -0.83%
CSCC[C@H](NC(=O)NCc1cccs1)C(=O)O 1.72%
O=C(COC(=O)c1cc([N+](=O)[O-])ccc1NCc1ccccc1)NC1CCCCC1 -0.23%
COc1cc(OC)cc(C(=O)NCC(=O)OCc2csc(-c3ccccc3)n2)c1 1.99%
C=CCOc1cccc(C2C(C(=O)c3ccc(C)o3)=C(O)C(=O)N2CCN2CCOCC2)c1 (stereo not drawn) 0.33%
O=C(Cn1cnc2ccccc2c1=O)Nc1cccc(S(=O)(=O)N2CCCCC2)c1 -0.43%
CCCc1nc2c3ccccc3ccn2c1Cc1ccccc1C(F)(F)F 6.59%
NC(=O)c1cc(S(=O)(=O)N2CCCC2)ccc1OCc1ccc(F)cc1 0.91%
N#Cc1nc(Cc2cccc3ccccc23)oc1NCc1ccc2c(c1)OCO2 4.95%
C=CCOc1ccc(/C=C/C(=O)OCC(=O)NC2CCCCCC2)cc1 0.53%
O=C(Nc1ccc2c(c1)OCO2)c1sc2cc(Cl)ccc2c1Cl 6.59%
COc1ccc(S(=O)(=O)N2CCN(C(C)C(=O)Nc3ccc(C(C)C)cc3)CC2)cc1 (stereo not drawn) 2.11%
CCCCNC(=O)C[C@@H]1C[C@@]2(C(=O)OCC)CCC=C2N(Cc2cccc3ccccc23)C1=O -3.28%
COc1ccc(C(=O)OCC(=O)NCC2CCCO2)cc1[N+](=O)[O-] (stereo not drawn) 2.02%
CCN(CC)C(=O)CSC(Nc1cccc(F)c1)=C(C#N)C#N 2.96%
Cc1cc(C(=O)OC(C)C(=O)NC2CCCCC2C)c(C)o1 (stereo not drawn) -2.98%
O=C1C(=O)N(CCCN2CCOCC2)C(c2ccc([N+](=O)[O-])cc2)/C1=C(\O)c1ccc2c(c1)OCCO2 (stereo not drawn) -0.14%
CCC(C)N1CC(=O)N2Cc3[nH]c4ccccc4c3C[C@H]2C1=O (stereo partly drawn) -0.72%
Cc1ccccc1CCNC(=O)C1CCC(=O)N(Cc2ccc(Cl)cc2)C1 (stereo not drawn) 7.94%
COc1cccc(N2CC(NC(=O)c3ccc4ccccc4c3)CC2=O)c1 (stereo not drawn) 6.86%
CC(=O)c1ccc(NC(=O)CCNS(=O)(=O)c2cc(Br)cnc2N)cc1 1.85%
COc1ccc(C(=O)N(C)Cc2ccc(OC)c(OC)c2OC)cc1S(=O)(=O)N1CCOCC1 -8.78%
C[N+]1(CCNC(=O)/C=N/O)CCCCC1 1.46%
COC(=O)[C@H](C(C)C)N1CCc2nnn(Cc3ccc(C)cc3)c2-c2ccccc2S1(=O)=O 5.12%
Cc1cc(C)n2c(Nc3c(C)cccc3C)c(CCc3ccccc3)nc2n1 10.1%
CN1CCc2ccccc2C1Cc1ccccc1NC(=O)c1sc2ccccc2c1Cl (stereo not drawn) -2.71%

Source: PubChem BioAssay AID720508 (The Scripps Research Institute Molecular Screening Center, 2013)
